Common to all, as to type: in vitro ADME
In data set [1] the target is CYP2C19 (Homo sapiens, UniProt P33261). Briefly: Cytochrome P450 inhibition assay, CYP2C19. The settings on record: CYP activity as % of control, 10 μM, human liver microsomes.
Data set [2] in a line: Liver microsomal stability, mouse. The conditions noted are these: 1 μM, 0.5 mg/mL microsomal protein, NADPH, 37 °C. An outline of the steps: (§1)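 Liver microsomes (human pool of 150 donors; dog, rat, mouse) at 0.5 mg/mL protein in 100 mM phosphate buffer pH 7.4 with test compound at 1 μM final, 37 °C. Started with NADPH regeneration system and stopped with ice-cold acetonitrile at 0 and 30 min. Supernatant analysed by LC-MS/MS. Percent parent remaining from peak areas against the 0 min sample (100 %), stopped before NADPH addition.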

The target in data set [3] is CYP2D6 (Homo sapiens, UniProt P10635). Briefly: Cytochrome P450 inhibition assay, CYP2D6. The conditions noted are these: CYP activity as % of control, 10 μM, human liver microsomes.
Data set [4] concerns CYP 3A4. Description: Cytochrome P450 inhibition assay, CYP3A4. The settings on record: CYP activity as % of control, 10 μM, human liver microsomes.
Data set [5] has as its target CYP2C9 (Homo sapiens, UniProt P11712). Briefly: Cytochrome P450 inhibition assay, CYP2C9. The settings on record: CYP activity as % of control, 10 μM, human liver microsomes.
The nature of data set [6]: Liver microsomal stability, rat. The conditions noted are these: 1 μM, 0.5 mg/mL microsomal protein, NADPH, 37 °C. An outline of the steps: as §1
Data set [7] is described as follows: Liver microsomal stability, dog. The conditions noted are these: 1 μM, 0.5 mg/mL microsomal protein, NADPH, 37 °C. An outline of the steps: as §1
For data set [8], the target named is T1, CYP1A2 (Homo sapiens, UniProt P05177).
T1 sequence (P05177 1-516): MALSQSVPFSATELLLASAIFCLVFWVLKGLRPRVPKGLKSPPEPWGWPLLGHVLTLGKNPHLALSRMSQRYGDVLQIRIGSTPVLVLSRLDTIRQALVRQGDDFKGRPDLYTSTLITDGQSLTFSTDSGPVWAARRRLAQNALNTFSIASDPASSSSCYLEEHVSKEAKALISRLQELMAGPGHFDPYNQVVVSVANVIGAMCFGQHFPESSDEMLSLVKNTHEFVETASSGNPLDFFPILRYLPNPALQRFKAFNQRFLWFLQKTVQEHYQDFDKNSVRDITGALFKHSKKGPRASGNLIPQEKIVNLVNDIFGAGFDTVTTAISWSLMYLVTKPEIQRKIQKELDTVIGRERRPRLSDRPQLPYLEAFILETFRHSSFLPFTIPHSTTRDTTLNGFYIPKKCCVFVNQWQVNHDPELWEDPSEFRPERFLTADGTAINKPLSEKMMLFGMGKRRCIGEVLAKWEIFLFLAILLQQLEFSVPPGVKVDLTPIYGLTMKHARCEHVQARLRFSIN
Briefly: Cytochrome P450 inhibition assay, CYP1A2. The conditions noted are these: CYP activity as % of control, 10 μM, human liver microsomes.

A short description of data set [9]: Liver microsomal stability, human. The settings on record: 1 μM, 0.5 mg/mL microsomal protein, NADPH, 37 °C. An outline of the steps:
as §1

The structures appear in SMILES notation. Structures can show the parent of a compound that is named as a salt.

These results are taken from publication PMC5800871 (European journal of medicinal chemistry, 2017).

Sequence of CYP2C19 (P33261 whole entry): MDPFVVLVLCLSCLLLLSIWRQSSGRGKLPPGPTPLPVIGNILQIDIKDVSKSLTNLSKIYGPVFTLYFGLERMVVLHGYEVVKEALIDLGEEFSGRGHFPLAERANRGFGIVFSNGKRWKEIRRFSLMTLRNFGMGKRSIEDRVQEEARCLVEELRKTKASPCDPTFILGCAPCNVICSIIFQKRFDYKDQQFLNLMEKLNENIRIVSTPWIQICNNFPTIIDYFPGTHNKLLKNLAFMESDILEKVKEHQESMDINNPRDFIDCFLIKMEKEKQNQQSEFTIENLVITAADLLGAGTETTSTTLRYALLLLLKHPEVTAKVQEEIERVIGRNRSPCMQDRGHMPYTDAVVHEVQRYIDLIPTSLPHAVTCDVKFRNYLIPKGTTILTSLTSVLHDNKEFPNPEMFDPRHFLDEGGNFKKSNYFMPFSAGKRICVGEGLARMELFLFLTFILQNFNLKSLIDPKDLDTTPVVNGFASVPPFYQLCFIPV
Sequence of CYP2C9 (P11712 whole entry): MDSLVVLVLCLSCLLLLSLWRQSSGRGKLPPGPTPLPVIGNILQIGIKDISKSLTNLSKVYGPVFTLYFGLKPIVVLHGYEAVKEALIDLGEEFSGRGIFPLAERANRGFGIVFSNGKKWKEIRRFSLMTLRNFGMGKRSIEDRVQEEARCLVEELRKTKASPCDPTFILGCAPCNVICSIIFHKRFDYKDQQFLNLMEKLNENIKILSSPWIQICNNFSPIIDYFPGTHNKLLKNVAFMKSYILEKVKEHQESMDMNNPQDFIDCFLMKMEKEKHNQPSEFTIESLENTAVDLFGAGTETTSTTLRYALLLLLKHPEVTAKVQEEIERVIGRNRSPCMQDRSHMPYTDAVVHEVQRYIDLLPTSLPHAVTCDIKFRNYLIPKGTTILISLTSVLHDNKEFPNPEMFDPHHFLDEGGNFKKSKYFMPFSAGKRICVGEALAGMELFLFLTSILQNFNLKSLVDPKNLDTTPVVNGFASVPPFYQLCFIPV
Sequence of CYP2D6 (P10635 whole entry): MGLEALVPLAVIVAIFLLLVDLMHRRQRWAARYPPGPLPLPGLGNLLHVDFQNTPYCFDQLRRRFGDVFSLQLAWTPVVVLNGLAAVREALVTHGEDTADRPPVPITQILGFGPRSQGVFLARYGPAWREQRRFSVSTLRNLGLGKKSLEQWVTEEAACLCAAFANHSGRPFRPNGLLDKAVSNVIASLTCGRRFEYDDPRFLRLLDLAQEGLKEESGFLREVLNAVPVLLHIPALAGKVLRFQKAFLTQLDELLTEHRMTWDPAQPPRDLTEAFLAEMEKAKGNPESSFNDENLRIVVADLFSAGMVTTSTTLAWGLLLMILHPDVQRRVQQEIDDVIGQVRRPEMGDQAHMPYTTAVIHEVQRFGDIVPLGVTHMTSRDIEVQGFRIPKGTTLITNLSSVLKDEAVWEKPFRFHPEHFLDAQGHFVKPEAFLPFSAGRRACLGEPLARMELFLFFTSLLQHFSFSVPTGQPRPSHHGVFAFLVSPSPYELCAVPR

On to `C=CC(=O)Nc1cc(Nc2ncc(I)c(Nc3ccccc3S(=O)(=O)C(C)C)n2)c(OC)cc1N(C)CCN(C)C` [Compound 7d, N-(2-((2-(Dimethylamino)ethyl)(methyl)amino)-5-((5-iodo-4-((2-(isopropylsulfonyl)phenyl)amino)pyrimidin-2-yl)amino)-4-methoxyphenyl)acrylamide], for which the “Cytochrome P450 inhibition (% of control) 2C19” value in data set [1] was 86 % of control. For the same compound, in data set [2], the “Liver microsomal stability (% remaining after 30 min) Mouse” value is 10 % remaining after 30 min. Also, the “Cytochrome P450 inhibition (% of control) 2D6” value in data set [3] is 82 % of control. For the same compound, in data set [4], the “Cytochrome P450 inhibition (% of control) 3A4” value is 47 % of control. Besides, in data set [5], the “Cytochrome P450 inhibition (% of control) 2C9” value is on record as 88 % of control. Moreover, in data set [6], the “Liver microsomal stability (% remaining after 30 min) Rat” value came out at 14 % remaining after 30 min. The “Liver microsomal stability (% remaining after 30 min) Dog” value in data set [7] was 19 % remaining after 30 min. The “Cytochrome P450 inhibition (% of control) 1A2” value in data set [8] is 81 % of control. Besides, in [9], the “Liver microsomal stability (% remaining after 30 min) Human” value is 14 % remaining after 30 min.
As to `C=CC(=O)Nc1cc(Nc2ncc(I)c(Nc3ccccc3P(C)(C)=O)n2)c(OC)cc1N(C)CCN(C)C` [Compound 7h, N-(2-((2-(Dimethylamino)ethyl)(methyl)amino)-5-((4-((2-(dimethylphosphoryl)phenyl)amino)-5-iodopyrimidin-2-yl)amino)-4-methoxyphenyl)acrylamide trifluoroacetate salt], the “Cytochrome P450 inhibition (% of control) 3A4” value in data set [4] is 88 % of control. In data set [5], the “Cytochrome P450 inhibition (% of control) 2C9” value is on record as >100 % of control. The “Liver microsomal stability (% remaining after 30 min) Rat” value in [6] turned out to be 81 % remaining after 30 min. In addition, in data set [8], the “Cytochrome P450 inhibition (% of control) 1A2” value is given as 91 % of control. Besides, the “Liver microsomal stability (% remaining after 30 min) Human” value in [9] is on record as 65 % remaining after 30 min.
For the compound `C=CC(=O)Nc1cc(Nc2ncc(F)c(Nc3ccccc3P(C)(C)=O)n2)c(OC)cc1N(C)CCN(C)C` [Compound 7f, N-(2-((2-(Dimethylamino)ethyl)(methyl)amino)-5-((4-((2-(dimethylphosphoryl)phenyl)amino)-5-fluoropyrimidin-2-yl)amino)-4-methoxyphenyl)acrylamide trifluoroacetate salt], the “Cytochrome P450 inhibition (% of control) 2C19” value in data set [1] is given as >100 % of control. The “Liver microsomal stability (% remaining after 30 min) Mouse” value in [2] was determined as 80 % remaining after 30 min. Besides, in data set [3], the “Cytochrome P450 inhibition (% of control) 2D6” value is >100 % of control. Besides, the “Cytochrome P450 inhibition (% of control) 3A4” value in data set [4] is given as >100 % of control. Besides, the “Cytochrome P450 inhibition (% of control) 2C9” value in data set [5] is given as >100 % of control. In addition, the “Liver microsomal stability (% remaining after 30 min) Rat” value in data set [6] is given as 87 % remaining after 30 min. In addition, in [7], the “Liver microsomal stability (% remaining after 30 min) Dog” value was 87 % remaining after 30 min. Further, the “Cytochrome P450 inhibition (% of control) 1A2” value in data set [8] is on record as >100 % of control. The “Liver microsomal stability (% remaining after 30 min) Human” value in data set [9] turned out to be 84 % remaining after 30 min.
Regarding `C=CC(=O)Nc1cc(Nc2ncc(F)c(Nc3ccccc3S(=O)(=O)N(C)C)n2)c(OC)cc1N(C)CCN(C)C` [Compound 7j, N-(2-((2-(Dimethylamino)ethyl)(methyl)amino)-5-((4-((2-(N,N-dimethylsulfamoyl)phenyl)amino)-5-fluoropyrimidin-2-yl)amino)-4-methoxyphenyl)acrylamide], the “Cytochrome P450 inhibition (% of control) 2C19” value in data set [1] was 91 % of control. Further, the “Liver microsomal stability (% remaining after 30 min) Mouse” value in data set [2] is listed as 10 % remaining after 30 min. In [3], the “Cytochrome P450 inhibition (% of control) 2D6” value was >100 % of control. Moreover, in data set [6], the “Liver microsomal stability (% remaining after 30 min) Rat” value is reported as 7 % remaining after 30 min. For the same compound, in [8], the “Cytochrome P450 inhibition (% of control) 1A2” value is on record as >100 % of control.
As to `C=CC(=O)Nc1cc(Nc2ncc(F)c(Nc3ccccc3S(=O)(=O)C(C)C)n2)c(OC)cc1N(C)CCN(C)C` [Compound 7b, N-(2-((2-(Dimethylamino)ethyl)(methyl)amino)-5-((5-fluoro-4-((2-(isopropylsulfonyl)phenyl)amino)pyrimidin-2-yl)amino)-4-methoxyphenyl)acrylamide], in data set [1], the “Cytochrome P450 inhibition (% of control) 2C19” value is recorded as 93 % of control. The “Liver microsomal stability (% remaining after 30 min) Mouse” value in [2] was found to be 15 % remaining after 30 min. In addition, the “Cytochrome P450 inhibition (% of control) 2D6” value in data set [3] is on record as 95 % of control. In addition, the “Cytochrome P450 inhibition (% of control) 3A4” value in [4] is listed as 51 % of control. Besides, in data set [5], the “Cytochrome P450 inhibition (% of control) 2C9” value was 94 % of control. Also, the “Liver microsomal stability (% remaining after 30 min) Rat” value in data set [6] is 11 % remaining after 30 min. The “Liver microsomal stability (% remaining after 30 min) Dog” value in data set [7] came out at 27 % remaining after 30 min. The “Cytochrome P450 inhibition (% of control) 1A2” value in [8] is given as 91 % of control. Also, in [9], the “Liver microsomal stability (% remaining after 30 min) Human” value came to 26 % remaining after 30 min.
As to `C=CC(=O)Nc1cc(Nc2ncc(Cl)c(Nc3ccccc3P(C)(C)=O)n2)c(OC)cc1N(C)CCN(C)C` [Compound 7g, N-(5-((5-Chloro-4-((2-(dimethylphosphoryl)phenyl)amino)pyrimidin-2-yl)amino)-2-((2-(dimethylamino)ethyl)(methyl)amino)-4-methoxyphenyl)acrylamide trifluoroacetate salt], in data set [2], the “Liver microsomal stability (% remaining after 30 min) Mouse” value is recorded as 66 % remaining after 30 min. Also, the “Cytochrome P450 inhibition (% of control) 3A4” value in [4] is on record as 91 % of control. Moreover, in data set [5], the “Cytochrome P450 inhibition (% of control) 2C9” value was >100 % of control. In [6], the “Liver microsomal stability (% remaining after 30 min) Rat” value turned out to be 76 % remaining after 30 min. Also, the “Cytochrome P450 inhibition (% of control) 1A2” value in [8] is recorded as 93 % of control. The “Liver microsomal stability (% remaining after 30 min) Human” value in data set [9] amounted to 61 % remaining after 30 min.
For `C=CC(=O)Nc1cc(Nc2nccc(Nc3ccccc3S(=O)(=O)N(C)C)n2)c(OC)cc1N(C)CCN(C)C` [Compound 7i, N-(2-((2-(Dimethylamino)ethyl)(methyl)amino)-5-((4-((2-(N,N-dimethylsulfamoyl)phenyl)amino)pyrimidin-2-yl)amino)-4-methoxyphenyl)acrylamide], the “Liver microsomal stability (% remaining after 30 min) Mouse” value in data set [2] was found to be 5 % remaining after 30 min. In addition, the “Cytochrome P450 inhibition (% of control) 2C9” value in [5] is given as 88 % of control. The “Cytochrome P450 inhibition (% of control) 1A2” value in data set [8] was 82 % of control. Also, the “Liver microsomal stability (% remaining after 30 min) Human” value in data set [9] was found to be 10 % remaining after 30 min.
With `C=CC(=O)Nc1cc(Nc2nccc(Nc3ccccc3P(C)(C)=O)n2)c(OC)cc1N(C)CCN(C)C` [Compound 7e, N-(2-((2-(Dimethylamino)ethyl)(methyl)amino)-5-((4-((2-(dimethylphosphoryl)phenyl)amino)pyrimidin-2-yl)amino)-4-methoxyphenyl)acrylamide trifluoroacetate salt], the “Cytochrome P450 inhibition (% of control) 2C19” value in [1] was >100 % of control. For the same compound, in data set [2], the “Liver microsomal stability (% remaining after 30 min) Mouse” value was determined as 76 % remaining after 30 min. Further, the “Cytochrome P450 inhibition (% of control) 2D6” value in [3] is recorded as 87 % of control. The “Cytochrome P450 inhibition (% of control) 3A4” value in [4] is given as 89 % of control. Also, the “Cytochrome P450 inhibition (% of control) 2C9” value in data set [5] is recorded as 90 % of control. Also, the “Liver microsomal stability (% remaining after 30 min) Rat” value in data set [6] came out at 78 % remaining after 30 min. In addition, the “Liver microsomal stability (% remaining after 30 min) Dog” value in data set [7] was determined as 73 % remaining after 30 min. Also, in data set [8], the “Cytochrome P450 inhibition (% of control) 1A2” value is 84 % of control. Besides, the “Liver microsomal stability (% remaining after 30 min) Human” value in data set [9] was determined as 70 % remaining after 30 min.
`C=CC(=O)Nc1cc(Nc2ncc(I)c(Nc3ccccc3S(=O)(=O)N(C)C)n2)c(OC)cc1N(C)CCN(C)C` [Compound 7l, N-(2-((2-(Dimethylamino)ethyl)(methyl)amino)-5-((4-((2-(N,N-dimethylsulfamoyl)phenyl)amino)-5-iodopyrimidin-2-yl)amino)-4-methoxyphenyl)acrylamide]: the “Liver microsomal stability (% remaining after 30 min) Mouse” value in data set [2] is reported as 12 % remaining after 30 min. Besides, in data set [6], the “Liver microsomal stability (% remaining after 30 min) Rat” value came out at 12 % remaining after 30 min.
Take `C=CC(=O)Nc1cc(Nc2ncc(Cl)c(Nc3ccccc3S(=O)(=O)N(C)C)n2)c(OC)cc1N(C)CCN(C)C` [Compound 7k, N-(5-((5-Chloro-4-((2-(N,N-dimethylsulfamoyl)phenyl)amino)pyrimidin-2-yl)amino)-2-((2-(dimethylamino)ethyl)(methyl)amino)-4-methoxyphenyl)acrylamide]: in data set [7], the “Liver microsomal stability (% remaining after 30 min) Dog” value is recorded as 31 % remaining after 30 min.
